According to ChEMBL document CHEMBL1123751, “Synthesis and biological activity of unsaturated carboacyclic purine nucleoside analogues” (J Med Chem, 1987):
Converted amounts (≈) assume the structure as drawn.

Key:
[1] = test system: Vero; assay: Inhibition effect was determined against Herpes simplex virus (HSV) -1 in vero cell monolayer culture; assay type: functional, Chlorocebus sabaeus
[2] = test system: Vero; assay: Minimum inhibitory concentration of cytopathogenic-induced effect was determined against Herpes simplex virus (HSV) -2 in vero cell monolayer culture; assay type: functional; settings: Chlorocebus sabaeus
[3] = test system: Human alphaherpesvirus 2; assay: Virus rating is measurement of degree of inhibition of virus-induced cytopathogenic effects and the degree of cytotoxicity produced by the test compound for Herpes simplex virus (HSV) -2; assay type: functional
Procedure, shortened: (§1)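 Virus rating as defined by Southern Research Institute: a selective antiviral score that combines the degree of inhibition of virus-induced cytopathogenic effect with the degree of cytotoxicity from the test compound, determined by a modification of a published method.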

[4] = test system: Human alphaherpesvirus 2; assay: Evaluated virus rating for Herpes simplex virus (HSV) -2; assay type: functional; procedure, shortened: as §1
[5] = Virus rating is measurement of degree of inhibition of virus-induced cytopathogenic effects and the degree of cytotoxicity produced by the test compound for influenza type A2; assay type: functional
[6] = test system: Vero; assay: Inhibition of cytopathogenic effect was determined against Herpes simplex virus (HSV) -2 in vero cell monolayer culture; assay type: functional; settings: Chlorocebus sabaeus

| Compound | ID90 [1] | MIC50 [2] | Virus rating [3] | Virus rating [4] | Virus rating [5] | MIC50 [6] |
| --- | --- | --- | --- | --- | --- | --- |
| Nc1nc(O)c2ncn(CC=C(CO)CO)c2n1 | 25 µM | 65.6 µg/mL (≈ 261 µM) | 1.5 |  |  |  |
| Nc1ncnc2c1ncn2CC=C(CO)CO |  |  |  | 0.6 | 0.3 | 939 µg/mL (≈ 3990 µM) |
| Nc1nc2c(ncn2COCCO)c(=O)[nH]1 [ACYCLOVIR] |  |  | 5.1 |  |  | 4.3 µg/mL (≈ 19.1 µM) |
| NC(=O)c1ncn([C@@H]2O[C@H](CO)[C@@H](O)[C@H]2O)n1 [RIBAVIRIN] |  |  |  |  | 2.8 |  |
| Nc1ncnc2c1ncn2[C@@H]1O[C@H](CO)[C@@H](O)[C@@H]1O [VIDARABINE] |  |  | 1.2 |  |  | 26.8 µg/mL (≈ 100 µM) |
